An excerpt weighted towards active compounds, which were near 2.4% of everything screened.
MT stabilize HCS – microtubule stabilization, imaging screen. 0.83% of 200,000 active. % tubulin-high responders, % at 10 µM. HeLa tubulin immunostaining HCS, 24 h; share of cells brighter than vehicle mean+2SD. AID 2205;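 active = plate Z-score above 3 for both tubulin-high and condensed-nucleus cell shares, with cell loss under 80%, at 10 µM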;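 note: anti alpha tubulin signal scored within the nucleus-defined area of each cell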
b-catenin transl – alters nuclear translocation of beta-catenin in HeLa cells. 0.3% of 190,000 active. nuclear translocation activity, % at 5 µM. immunofluorescence imaging;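 active = nuclear translocation activity above 50% at 5 µM, with a well cell count of 50 or more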;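 note: per-cell ratio of nuclear to cytoplasmic median beta-catenin stain intensity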
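Test system: HeLa cells, endogenous beta-catenin; Compound: single 5 µM dose plus 0.02–20 µM confirmation series; Times: compound exposure 24 h at 37°C; Signal: fluorescence imaging of beta-catenin antibody stain plus DAPI; Read-out: % activation, nuclear-to-cytoplasmic median beta-catenin signal ratio per cell.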
Insulin prom inh – TRM-6 insulin promoter activity inhibition. TRM-6 cells, insulin promoter-eGFP reporter, imaging; reporter expression induced with tamoxifen. inhibition, % at 2 µM. 0.9% of 130,000 active. AID 1273;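 active = inhibition above the mean plus 3 SD, with well images judged a real hit on visual review, cut at about 60% in these data, passing the limit was not always enough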
ROMK primary – modulators of human ROMK potassium channel. B-score at 10 µM. AID 1918. Tet-inducible ROMK, thallium flux fluorescence; actives lie on both sides. 2% of 130,000 active. P48048;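 active = signal ratio slope over the read window, or its plate-corrected B-score, at least 3 SD from the plate mean, either direction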;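 note: B-score of the F/F0 ratio slope over 7 to 12 s after thallium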
Target sequence (P48048 whole entry, looked up): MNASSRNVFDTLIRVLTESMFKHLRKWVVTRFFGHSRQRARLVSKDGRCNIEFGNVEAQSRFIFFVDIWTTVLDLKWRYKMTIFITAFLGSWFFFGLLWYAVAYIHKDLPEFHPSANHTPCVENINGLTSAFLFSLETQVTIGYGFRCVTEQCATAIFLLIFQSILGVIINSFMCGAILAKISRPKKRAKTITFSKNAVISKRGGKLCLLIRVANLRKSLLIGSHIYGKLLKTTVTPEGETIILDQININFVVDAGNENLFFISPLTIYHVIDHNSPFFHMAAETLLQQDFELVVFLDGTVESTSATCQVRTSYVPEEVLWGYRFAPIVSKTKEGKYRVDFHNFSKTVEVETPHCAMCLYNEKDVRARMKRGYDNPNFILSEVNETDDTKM
HSV replic up – increases HSV replication in cells | maximum fold increase | AID 1956 | 0.005% of 220,000 active | HSV replication augmentation in cells, fold increase; in the data active = maximum fold increase above about 1.5; tested in PC3 cells
Hits are given with their value; - = inactive; . = not tested or not shown.

SMILES	MT stabilize HCS	b-catenin transl	Insulin prom inh	ROMK primary	HSV replic up
COc1ccc(CNC(=O)c2ccc(N3CCCC3=O)cc2)cc1	-	-	.	-	-
COc1ccc(C(=O)NC2CC(C)(C)Cc3occc32)cc1 (stereo unspecified)	-	-	.	.	-
COc1ccc(C2(C)NC(=O)N(CC(=O)Nc3ccc4c(c3)OCO4)C2=O)cc1OC (stereo unspecified)	-	.	-	.	-
CCCNc1ncccc1C(N)=O	-	-	61	-	-
COc1cccc(-n2c(=O)c3c(C)c(C(=O)N(C)C)sc3n(CC(=O)NCC3CCCO3)c2=O)c1 (stereo unspecified)	-	-	-	-	-
CCOc1cccc(C(=O)Nc2ccc3oc(-c4cccnc4)nc3c2)c1	.	-	.	.	-
Cc1cccc(/C=C/c2nc3ccccc3c(=O)[nH]2)c1	26	-	.	-	-
COc1ccc(N(C(=O)CCC(=O)Nc2cc(C)on2)C(C(=O)NC2CCCC2)c2ccco2)cc1 (stereo unspecified)	-	-	.	-	-
COc1ccccc1-c1nc2cc3ccccc3cc2nc1-c1ccccc1	-	-	.	-	-
C(=C\c1ccccc1)/C=N/Nc1nc2ccccc2[nH]1	12.9	-	.	.	-
COC(=O)c1ccc(-c2nc3ccc(C)cc3o2)cc1	52.1	-	-	.	-
COc1cc(C(=O)NCCOc2cc(C)cc(C)c2)c(Br)c(OC)c1OC	44.2	-	.	.	-
COc1cc(/C=N/NC(=O)c2ccc(-n3cccc3)cc2)ccc1O	-	-	71	-	-
NC(=O)/C(=C\c1ccccc1)NC(=O)c1ccc(NC(=O)c2ccccc2)cc1	.	-	.	.	-
COc1ccc(COc2cc(-c3cccc(OC)c3)nc3ccc(NC(=O)c4ccc(N(C)C)cc4)cc23)cc1	19.8	.	-	-	-
COCCN(Cc1cc2cc(C)cc(C)c2nc1Cl)C(=O)Nc1ccccc1	33.5	-	-	.	-
CCOc1ccc(-n2c(=O)c3c(C)c(C)sc3n(CC(=O)NCc3ccco3)c2=O)cc1	-	-	.	.	-
Cc1ccc(S(=O)(=O)/N=C2/NC(=O)/C(=C/c3ccncc3)S2)cc1	-	-	-	-	-
COc1cc(CN2CCN(Cc3ccc(C)cc3)C(CCO)C2)ccc1O (stereo unspecified)	-	-	78.3	-	-
Cc1ccccc1N1CCN(C2=NC(=O)/C(=C\c3cccs3)S2)CC1	9.4	-	-	-	-
C/C(=N\NC(=O)c1cccc(F)c1)c1ccc(Br)s1	34.1	-	-	.	-
COc1ccc(OC)c(C(=O)c2ccc(C(=O)Nc3cccc4ccccc34)cc2)c1	-	.	-	-	-
CS(=O)(=O)c1nc(S(=O)(=O)c2ccc(Cl)cc2)c(NCc2ccccn2)s1	-	-	.	-	-
Cn1c(Cl)c(C(=O)Nc2ccc(Cl)cc2)c2ccccc21	28	-	-	.	-
N#C/C(=C1\CCCN1)c1nc2ccccc2c(=O)[nH]1	-	-	-	-	-
SMILES	MT stabilize HCS	b-catenin transl	Insulin prom inh	ROMK primary	HSV replic up
O=C(NC(=S)Nc1ccc(S(=O)(=O)N2CCCCC2)cc1)c1ccccc1	-	-	-	2.83	-
CCN(CC)S(=O)(=O)c1ccc(NC(=O)c2cc(C(=O)OC)cc([N+](=O)[O-])c2)cc1	-	-	71	-	-
COc1ccc(CCn2nnnc2C(CC(C)C)N2CCC(C(N)=O)CC2)cc1OC (stereo unspecified)	-	.	.	.	-
CCC1CCC(c2nnc(-c3ccc([N+](=O)[O-])cc3)o2)CC1 (stereo unspecified)	-	-	-	-	-
COc1ccc(-c2nc(SCC(=O)NCc3ccco3)c(-c3ccccc3)[nH]2)cc1OC	-	.	72.4	-	-
CCn1nc(C(=O)N2CCc3ccccc3C2)c2ccccc2c1=O	16.2	-	.	.	-
CSc1cccc(NC(=O)C2CCN(C(=O)c3ccccc3C)CC2)c1	-	-	-	-	-
CCc1ccc(NC(=O)CSc2nc3ccccc3c(=O)n2CCCC(=O)N2CCCC2)cc1	27	.	-	-	-
Cc1ccc(C)c(SCC(=O)Nc2cccc(S(=O)(=O)NC3=NCCCCC3)c2)c1	-	-	-	-	-
CCOC(=O)c1sc(C)c(C(=O)NC2CCCCC2)c1N	-	118	-	.	-
Cc1c(Cc2ccc3c(c2)OCO3)sc(NC(=O)C(C)(C)C)c1C#N	21.7	-	.	.	-
Cc1cc(-c2nn(-c3ccccc3F)cc2CN2CCC(O)CC2)c(C)s1	-	-	.	-	-
CC1CCC(C(C)C)C(OC(=O)COC(=O)c2ccc(N)cc2)C1 (stereo unspecified)	-	-	.	.	-
CC(=O)Nc1ncc2c(n1)CC(c1ccco1)CC2=O (stereo unspecified)	-	.	-	-	-
COc1ccccc1N1CCN(C(=O)c2oc3ccc(Br)cc3c2C)CC1	15	-	.	-	-
Cc1onc(-c2ccccc2Cl)c1C(=O)N1CCN(c2cccc(Cl)c2)CC1	20	.	.	.	-
Fc1ccccc1CSc1nnc(-c2ccccc2)o1	-	-	-	-	-
CC(C)CC(c1nnnn1CCc1ccccc1)N1CCC(C(N)=O)CC1 (stereo unspecified)	-	-	100.0	-	-

From PubChem
